This is an account of results in ChEMBL document CHEMBL1136798, “Synthesis and pharmacological characterization of a series of geometrically constrained 5-HT(2A/2C) receptor ligands” (J Med Chem, 2003).

The source made the active and inactive calls.

Test [1] addresses T1, 5-hydroxytryptamine receptor 1A (Homo sapiens, UniProt P08908).
T1 sequence (P08908 whole entry): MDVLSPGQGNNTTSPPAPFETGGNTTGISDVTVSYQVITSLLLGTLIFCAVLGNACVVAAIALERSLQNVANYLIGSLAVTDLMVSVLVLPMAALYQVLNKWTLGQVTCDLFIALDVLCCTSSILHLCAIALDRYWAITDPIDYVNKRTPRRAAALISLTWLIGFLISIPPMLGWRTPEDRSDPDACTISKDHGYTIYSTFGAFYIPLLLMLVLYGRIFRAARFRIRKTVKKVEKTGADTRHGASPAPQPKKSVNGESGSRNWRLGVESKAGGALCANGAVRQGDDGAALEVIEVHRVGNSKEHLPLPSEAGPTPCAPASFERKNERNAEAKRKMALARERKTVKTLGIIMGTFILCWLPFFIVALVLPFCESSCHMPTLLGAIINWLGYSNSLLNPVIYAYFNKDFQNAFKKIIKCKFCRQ
As to the kind of experiment: Tested in vitro for its ability to bind to 5-hydroxytryptamine 1A receptor using [3H]8-OH-DPAT as radioligand. In outline:
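Human 5-HT1A receptor stably expressed in cells, used as harvested pellets. Competition used 2.0 nM [3H]-8-OH-DPAT in Tris/EDTA/MgCl2 buffer at pH 7.4, for 60 min at 25 °C. Nonspecific binding was defined with 10 µM 5-HT. Bound label was collected by filtration and counted by scintillation.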

Test [2] addresses T2, 5-hydroxytryptamine receptor 2A (Rattus norvegicus, UniProt P14842). Nature of the test: In vitro binding to 5-hydroxytryptamine 2A receptor using [125 I]-DOI. In outline: (§1)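 Stably transfected cells expressing the rat 5-HT2A or rat 5-HT2C receptor were harvested as frozen pellets. Nonspecific binding was set with 10 µM cinanserin (5-HT2A) or 10 µM mianserin (5-HT2C). Bound label was collected on PEI-soaked GF/B filters and counted by scintillation.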

Test [3] has as its target T3, 5-hydroxytryptamine receptor 2C (Rattus norvegicus, UniProt P08909).
T3 sequence (P08909 whole entry): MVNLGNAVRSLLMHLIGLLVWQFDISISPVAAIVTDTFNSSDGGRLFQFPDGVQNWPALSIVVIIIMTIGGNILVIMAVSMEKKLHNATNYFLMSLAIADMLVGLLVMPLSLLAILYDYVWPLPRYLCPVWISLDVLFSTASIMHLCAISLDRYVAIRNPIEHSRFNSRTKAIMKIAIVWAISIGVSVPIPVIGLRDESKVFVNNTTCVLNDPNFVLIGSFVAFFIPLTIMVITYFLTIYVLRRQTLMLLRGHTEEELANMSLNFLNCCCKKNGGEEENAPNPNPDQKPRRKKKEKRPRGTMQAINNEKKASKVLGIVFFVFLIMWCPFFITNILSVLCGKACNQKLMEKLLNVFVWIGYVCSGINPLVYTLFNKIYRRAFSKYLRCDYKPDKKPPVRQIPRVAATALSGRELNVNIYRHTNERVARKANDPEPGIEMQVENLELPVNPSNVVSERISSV
As to the kind of experiment: In vitro binding to 5-hydroxytryptamine 2C receptor using [125 I]-DOI. In outline: as §1

In test [4] the target is T2, 5-hydroxytryptamine receptor 2A. As to the kind of experiment: (§2) Tested for its ability to activate phospholipase C by quantification of IP3 at cloned rat 5-hydroxytryptamine 2A receptor. In outline: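 They were pretreated for 15 min with 10 µM pargyline/10 mM LiCl, then exposed to drug for 30 min at 37 °C. Formic acid stopped the reaction. [3H]inositol phosphates were separated on Dowex-1 columns. Efficacy is expressed relative to serotonin.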

Test [5] is filed under the species Rattus norvegicus. Nature of the test: Maximum 5-HT stimulation was determined […]. In kind it is functional. In outline:
(§3)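 Rat 5-HT2A-expressing cells at 70% confluency were labelled for 18-20 h with 1.0 µCi/mL [3H]-myo-inositol. They were pretreated for 15 min with 10 µM pargyline/10 mM LiCl, then exposed to drug for 30 min at 37 °C. Formic acid stopped the reaction. [3H]inositol phosphates were separated on Dowex-1 columns. Efficacy is expressed relative to serotonin.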

For test [6], the target named is T2, 5-hydroxytryptamine receptor 2A. The test is described as §2. In a few lines: as §3
The source holds these as a separate data set.

Test [7] has the same target. Nature of the test: Tested in vitro for its ability to bind to 5-hydroxytryptamine 2A receptor using [125 I]-DOI as radioligand. In outline: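 Stably transfected cells expressing the rat 5-HT2A or rat 5-HT2C receptor were harvested as frozen pellets. Competition used 0.20 nM [125I]-DOI in 50 mM Tris, 0.1 mM EDTA, 10 mM MgCl2, pH 7.4, for 60 min at 25 °C. Nonspecific binding was set with 10 µM cinanserin (5-HT2A) or 10 µM mianserin (5-HT2C). Bound label was collected on PEI-soaked GF/B filters and counted by scintillation.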

The subject of test [8] is Rattus norvegicus. Nature of the test: Compound was tested for effective dose in DOI trained rats; Partial substitution at 1-6 uM/Kg (0.36-[…]). It counts as functional, organism-based.
The test system of test [9] is Rattus norvegicus. As to the kind of experiment: Compound was tested for effective dose in LSD trained rats; Partial substitution at 1-6 uM/Kg (0.36-[…]). It counts as functional, organism-based.
For test [10], the species on record is Rattus norvegicus. As to the kind of experiment: Maximum 5-HT stimulation was determined at 10 uM […]. In kind it is functional.
The species entered for test [11] is Rattus norvegicus. Nature of the test: Compound was tested for effective dose in DOI trained rats. In kind it is functional.
Test [12] is filed under the species Rattus norvegicus. As to the kind of experiment: Compound was tested for effective dose in LSD trained rats. It counts as functional.
For test [13], the target named is T2, 5-hydroxytryptamine receptor 2A. Nature of the test: Tested for its ability to activate phospholipase c by quantification of IP3 at cloned rat 5-hydroxytryptamine 2A receptor. In a few lines:
as §3

T2 sequence (P14842 whole entry): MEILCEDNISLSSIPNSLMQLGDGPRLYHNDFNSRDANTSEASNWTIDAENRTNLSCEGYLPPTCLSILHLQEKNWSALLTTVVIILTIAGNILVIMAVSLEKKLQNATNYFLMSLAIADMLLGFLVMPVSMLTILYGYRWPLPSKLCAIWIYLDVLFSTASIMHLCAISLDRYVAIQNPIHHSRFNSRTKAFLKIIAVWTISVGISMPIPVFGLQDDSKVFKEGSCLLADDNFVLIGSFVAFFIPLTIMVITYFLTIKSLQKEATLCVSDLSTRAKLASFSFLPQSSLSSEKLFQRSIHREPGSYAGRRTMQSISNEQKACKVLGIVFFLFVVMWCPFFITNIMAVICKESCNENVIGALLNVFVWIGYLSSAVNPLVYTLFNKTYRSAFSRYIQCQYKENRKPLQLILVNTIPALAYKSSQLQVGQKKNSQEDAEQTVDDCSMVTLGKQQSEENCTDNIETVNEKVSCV

`COc1ccc2c3c1[C@H](CN)CC[C@@H]3CO2`: the Ki (in general, a dissociation constant, usually derived from enzyme kinetics or from competition with a known ligand) in test [1] worked out at 3000 nM; in test [2], 700 nM; in test [3], 59 nM.

With `CN(C)CCc1c[nH]c2cccc(O)c12` [PSILOCIN], the EC50 – broadly, the concentration giving half of the maximal effect – in test [4] amounted to 2300 nM. This molecule also displayed a Ki in test [2] of 25 nM. Further, the Max in the test listed under Rattus norvegicus [5] is 46%.

Turning to `COc1cc(Br)c2c3c1[C@H](CN)CC[C@H]3CO2`, the values for the inhibitory constant (Ki) in test [1], in test [7] and in [3] were 550 nM, 9.3 nM and 4.9 nM, respectively. Moreover, in test [6], it took 340 nM to reach a half-maximal effect (EC50). Also, the Max in the test filed under Rattus norvegicus [5] is reported as 37%.

Regarding `COc1cc(Br)c2occ3c2c1[C@H](CN)CC3`, the Ki turned out to be 105 nM in test [1], 2.6 nM in test [2] and 1.1 nM in [3]. In test [4], a half-maximal effect (EC50) was put at 120 nM. This molecule also came in with a Max in the test listed under Rattus norvegicus [5] of 33%. Moreover, the PS result in the test on Rattus norvegicus [8] and with Rattus norvegicus [9] was “Partially active” in each case.

On to `CCN(CC)C(=O)[C@@H]1C=C2c3cccc4[nH]cc(c34)C[C@H]2N(C)C1` [LYSERGIDE], for which, in the test filed under Rattus norvegicus [5], the Max is on record as 22%.

`COc1cc(Br)c2c3c1C[C@H](N)C[C@@H]3CO2` (relative stereo): the inhibition constant (Ki) in test [1] was 960 nM; in test [2], 16 nM; in [3], 4 nM. The molecule further returned a 50% effective concentration (EC50) in test [4] of 2090 nM. In the test listed under Rattus norvegicus [5], this molecule returned a Max of 63%.

Regarding `COc1ccc2c3c1[C@H](CN)CC[C@H]3CO2`, the figures for the Ki in [1], in test [2] and in test [3] were 1000 nM, 310 nM and 34 nM, respectively.

For `COc1ccc2occ3c2c1[C@H](CN)CC3`, the Ki in [1] came out at 860 nM; in test [2], 200 nM; in [3] it was 11 nM. The EC50 in [4] is > 10000 nM. Also, the Max in the test listed under Rattus norvegicus [10] is reported as 10%.

Consider `COc1cc(Br)c2c3c1[C@H](CN)CC[C@@H]3CO2`, for which the results for the Ki in test [1], in [2] and in test [3] were 520 nM, 8.7 nM and 2.8 nM, respectively. Besides, a half-maximal effect in [4] (EC50) was put at 1100 nM. In the test filed under Rattus norvegicus [5], this molecule yielded a Max of 49%.

`COc1cc(CC(C)N)c(OC)cc1Br` (configuration not stated) [BROLAMFETAMINE]: the ED50 (commonly the dose at which the effect has come halfway, by size or by number of responders) in the test listed under Rattus norvegicus [11] was 0.091 µmol/kg; in the test filed under Rattus norvegicus [12] it was 1.06 µmol/kg. Further, in the test listed under Rattus norvegicus [5], the Max is recorded as 79%.

With `COc1cc(CCN)cc(OC)c1OC` [MESCALINE], a half-maximal effect in [13] (EC50) was put at 2600 nM. Besides, in the test listed under Rattus norvegicus [5], the Max is reported as 92%.
